Screening results as filed in PubChem BioAssay.
The list is not random: actives were taken first. Their share in the collection is about 1.1%.
Lipid droplet = modulators of hepatic lipid droplet formation; AML12 mouse hepatocytes, oleate lipid droplets, BODIPY imaging; inhibition, % at 6.5 µM; hit rate 0.4% among 240,000;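 active = lipid droplet intensity inhibited by at least 50%, with more than 500 cells counted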
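Test system: AML12 hepatocytes (mouse); reagent: oleate loading, 100 µM; dosing: one dose, 6.5 µM compound; incubation: overnight exposure; signal: fluorescence imaging, 20x objective, two fields per well; read-out basis: % inhibition of corrected integrated BODIPY droplet signal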
FXIa inh = inhibitors of human coagulation factor XIa. purified FXIa, Boc-Glu-Ala-Arg-AMC fluorogenic substrate. inhibition, % at 5 µM. hit rate 0.14% among 220,000. AID 798;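 active = inhibition of at least 40%; inactive = inhibition below 40%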;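 note: fluorescence of freed AMC excited at 355 nm; 0% = enzyme without compound and 100% = no enzyme blank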
Thrombin inh = thrombin (human) inhibition. P00734. alpha-thrombin, Boc-VPR-AMC fluorogenic substrate cleavage. inhibition, % at 5 µM. hit rate 0.26% among 220,000;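 active = inhibition at or above 40%; inactive = inhibition below 40%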;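 note: 0% = enzyme with no compound and 100% = wells without enzyme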
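Material: human alpha-thrombin enzyme / Medium: pH 7.5 Tris (50 mM) with NaCl 150 mM, Tween 20 0.05% / Compound: single-point dosing at 5 µM, 0.2% DMSO / Incubation: enzyme reaction carried out at room temperature / Detection: AMC fluorescence, 355/460 nm / Read-out basis: percent inhibition scaled between no-compound controls and no-enzyme blanks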
hK5 inh = inhibitors of human kallikrein 5. Q9Y337. recombinant hK5, fluorogenic AMC substrate cleavage. inhibition, % at 5 µM. hit rate 0.59% among 210,000. AID 873;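 active = inhibition of 40% or more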;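 note: 0% = enzyme controls without compound and 100% = no-enzyme blanks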
Biofilm kill mix = mixtures killing C. albicans biofilm; hit rate 0.02% among 120,000; C. albicans biofilm persisters + clotrimazole, fluorescence viability; primary screen in compound mixtures of four per well; inhibition, % at 7.6 µM;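 active = inhibition above 30.3% in the primary screen of four-compound pools, then above 30% when the compound was retested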;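 note: compounds exposed to preformed 24 h biofilms for 48 h; 0% = untreated biofilm control and 100% = clotrimazole plus chlorhexidine kill blank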
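Probe or stimulus – Clotrimazole 50 µg/mL co-treatment · System – C. albicans biofilms · Schedule – 24 h biofilm formation, then 48 h compound exposure, 37 °C · Evaluation – percent inhibition of biofilm viability · Technique – 2-h Alamar Blue fluorescence, 535/590 nm excitation/emission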
FXIIa inh 1536 = factor XIIa (human) inhibition. P00748. hit rate 0.3% among 220,000. purified FXIIa, Boc-QGR-AMC fluorogenic substrate, 2 h. inhibition, % at 5 µM; in the data active = inhibition above about 40%;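 note: 0% = enzyme with no compound and 100% = blank without enzyme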
Target sequence (P00748 20-372 limits assumed): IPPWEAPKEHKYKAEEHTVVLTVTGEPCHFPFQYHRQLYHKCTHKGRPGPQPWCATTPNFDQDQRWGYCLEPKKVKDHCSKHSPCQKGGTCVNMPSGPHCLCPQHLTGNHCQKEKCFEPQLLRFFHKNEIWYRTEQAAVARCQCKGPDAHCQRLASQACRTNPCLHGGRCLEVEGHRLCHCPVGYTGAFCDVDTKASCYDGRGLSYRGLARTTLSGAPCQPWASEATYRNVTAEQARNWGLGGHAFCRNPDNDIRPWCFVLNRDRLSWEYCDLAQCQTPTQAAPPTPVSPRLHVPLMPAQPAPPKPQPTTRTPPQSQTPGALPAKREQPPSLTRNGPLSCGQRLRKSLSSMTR
Target sequence (P00748 373-615 limits assumed): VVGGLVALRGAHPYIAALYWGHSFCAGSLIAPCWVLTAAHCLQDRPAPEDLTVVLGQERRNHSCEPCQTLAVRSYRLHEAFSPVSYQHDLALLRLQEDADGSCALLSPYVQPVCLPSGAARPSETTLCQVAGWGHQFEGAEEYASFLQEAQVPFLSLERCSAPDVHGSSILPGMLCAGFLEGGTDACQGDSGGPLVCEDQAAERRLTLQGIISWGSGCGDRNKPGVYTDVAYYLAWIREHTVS
Hep lipid conf = confirmation of inhibitors of hepatic lipid droplet formation | shares compounds with Lipid droplet | AML12 mouse hepatocytes, BODIPY lipid droplet imaging; droplets induced with 100 µM oleic acid | inhibition, % at 5.2 µM | hit rate 65% among 870 | AID 463183;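 active = inhibition of lipid droplet metric at least 50%, with more than 300 cells in each of four replicates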;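 note: plate controls were DMSO with oleic acid for no effect and 5 µM Triacsin-C for full effect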
AML12 cytotox = toxic to AML12 mouse hepatocytes in counter-screen | shares compounds with Lipid droplet | DAPI nuclear morphology cytotoxicity imaging; hits give high values; cells fed 100 µM oleate overnight | z-score at 5 µM | hit rate 3% among 870 | AID 463200; in the data active = z-score above about 6.3;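 note: compound exposure lasted overnight at 37 °C before fixation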
AML12 tox ATP = AML12 hepatocyte cytotoxicity, confirmed | shares compounds with Lipid droplet | AML12 mouse hepatocyte viability, ATP luminescence; cells loaded with 100 µM oleic acid | cytotoxicity, % at 50 µM | 530 tested, under 10 active | AID 463219;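 active = cytotoxicity above 50% in each of four replicates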;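 note: compound exposure lasted overnight at 37 °C before the ATP read; 0% = DMSO-treated cells and 100% = wells with no cells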
Numbers without * were called inactive.

For Cn1c(=O)c2ccccc2n(Cc2cccc(F)c2)c1=O the results were Lipid droplet -5.
`CCC(C)[C@H](NC(=O)Nc1ccc(S(N)(=O)=O)cc1)C(=O)OC` (stereo partly drawn) gave Lipid droplet -4, FXIa inh -1, Thrombin inh -8, hK5 inh -2, Biofilm kill mix 27 and FXIIa inh 1536 2.
`C#CC(=O)N(c1ccc(OC)c(OC)c1)C(C(=O)NC1CCCC1)c1cccs1` (stereo not drawn) gave Lipid droplet 110*, FXIa inh -4, Thrombin inh 19, hK5 inh 11, FXIIa inh 1536 -2, Hep lipid conf inconclusive and AML12 cytotox 35*.
COc1ccc(CCNC(=O)CC(c2ccccc2)c2cc(C)ccc2O)cc1OC (stereo not drawn) was read as Lipid droplet 53*, Hep lipid conf 30 and AML12 cytotox 0.95.
`C/C(=N\NC(=O)C(=O)N/N=C(\C)c1cccc(O)c1)c1cccc(O)c1` gave Lipid droplet -14, FXIa inh -7, Thrombin inh -4, hK5 inh -15, Biofilm kill mix 17 and FXIIa inh 1536 0.
Screening CCCc1cc(N2CCOCC2)n2nc(C)c(-c3ccccc3)c2n1 returned Lipid droplet 64*, Hep lipid conf 96*, AML12 cytotox 0.76 and AML12 tox ATP -2.
Screening CO/N=C(/C(=O)N[C@@H]1C(=O)N2C(C(=O)O)=CCS[C@H]12)c1cnc(N)s1 returned Lipid droplet 9.
`COc1ccc(S(=O)(=O)NCC(=O)N(Cc2ccco2)C(C(=O)NC(C)(C)C)C(C)C)cc1` (stereo not drawn) gave Lipid droplet 0.
For O=C(Cc1ccccc1F)Nc1nc(-c2ccc(F)c(F)c2)cs1 the results were Lipid droplet -29.
COc1ccc(C(C(=O)NC(C)(C)C)N(CCC(C)C)C(=O)CCC(=O)Nc2cc(C)on2)cc1 (stereo not drawn) was read as Lipid droplet 114*, Hep lipid conf 108*, AML12 cytotox -0.014 and AML12 tox ATP 10.
`CCOc1ccccc1NC(=O)CSc1nnc(Cn2c(=O)sc3ccccc32)n1C` gave Lipid droplet 53*, FXIa inh 3, Thrombin inh 0, hK5 inh -6, FXIIa inh 1536 10, Hep lipid conf 41 and AML12 cytotox -0.27.
Screening COc1ccc(-c2nc3c(c4nnc(SC(C)C(=O)Nc5ccc(C)cc5)n24)COC(C)(C)C3)cc1 (stereo not drawn) returned Lipid droplet 62*, FXIa inh 6, Thrombin inh -3, hK5 inh -4, Biofilm kill mix 5, FXIIa inh 1536 5, Hep lipid conf 79*, AML12 cytotox -0.77 and AML12 tox ATP -6.
`CN(C)S(=O)(=O)Oc1ccsc1C(=O)Nc1ccc(C(F)(F)F)cc1` gave Lipid droplet -17, FXIa inh -4, Thrombin inh -2, hK5 inh -7, Biofilm kill mix 4 and FXIIa inh 1536 3.
O=C(/C(Cl)=C/Nc1ccc(Br)cn1)C(F)(F)F was read as Lipid droplet 4, FXIa inh -6, Thrombin inh -22, hK5 inh -2, Biofilm kill mix 13 and FXIIa inh 1536 7.
`COc1cc(C(=O)ON=C2C(C)=CC(=O)C=C2C)cc(OC)c1OC` gave FXIa inh 2, Thrombin inh 7, hK5 inh 6 and FXIIa inh 1536 32.
`Cc1ccc(-n2c(=O)c3ccccc3n(CC(=O)C(C)(C)C)c2=O)cc1` gave Lipid droplet 14, FXIa inh 28, Thrombin inh 9, hK5 inh 46*, Biofilm kill mix 25 and FXIIa inh 1536 26.
Screening O=C(Nc1ccc(Br)cc1)c1cccc(OC(=S)N2CCOCC2)c1 returned Lipid droplet 54*, Hep lipid conf 89*, AML12 cytotox 0.81 and AML12 tox ATP 20.
For O=C(Nc1nc(-c2cccs2)c(-c2cccs2)s1)C1CCCC1 the results were Lipid droplet 54*, FXIa inh 4, Thrombin inh -4, hK5 inh -10, Biofilm kill mix 14, FXIIa inh 1536 8, Hep lipid conf 94* and AML12 cytotox -0.48.
COc1cccc(NC(=O)CN(Cc2ccccc2)S(C)(=O)=O)c1 was read as Lipid droplet 50*, FXIa inh 5, Thrombin inh -7, hK5 inh -14, Biofilm kill mix 7, FXIIa inh 1536 7, Hep lipid conf 43 and AML12 cytotox -0.27.
For CCC(C)NC(=O)CN1c2cccc3cccc(c23)S1(=O)=O (stereo not drawn) the results were Lipid droplet -1.
`CC(C)(C)C(=O)Nc1nc2c(s1)COc1ccccc1-2` gave Lipid droplet 55*, FXIa inh 5, Thrombin inh -1, hK5 inh 0, FXIIa inh 1536 23, Hep lipid conf 106*, AML12 cytotox -0.72 and AML12 tox ATP 0.
For N#CC(C#N)=c1ccc2c(c1)N1C(c3ccccc3)=CC(c3ccccc3)C3CCCCC31N=2 (stereo not drawn) the results were Lipid droplet 65*, FXIa inh 8, Thrombin inh 6, hK5 inh 10, Biofilm kill mix -4, FXIIa inh 1536 13, Hep lipid conf 50 and AML12 cytotox -1.1.
Cc1cc(C(=O)CN2C(=O)c3ccccc3S2(=O)=O)c(C)n1-c1ccccc1 was read as Lipid droplet 65*, FXIa inh 2, Thrombin inh 1, hK5 inh -1, FXIIa inh 1536 18, Hep lipid conf 24 and AML12 cytotox -0.28.
For CCOC(=O)N1CCN(c2nc(-c3ccccc3)c3ccccc3n2)CC1 the results were Lipid droplet 1.
CCNS(=O)(=O)c1ccc(CCC(=O)NCc2ccc3c(c2)OCO3)cc1 was read as Lipid droplet 9.
